Reference: ChEMBL document CHEMBL3588840, “An Isoflavone from Leiophyllum buxifolium and Its Antiproliferative Effect” (J Nat Prod, 2015)

Columns and labels:
[1] = Antiproliferative activity against mouse NIH/3T3 cells assessed as inhibition of cell proliferation incubated for 72 hrs by SRB assay; assay type: cell-based; conditions: NIH3T3, 72 h
Procedure, shortened: (§1)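 Seeded at 1 × 10^4 cells/well (MCF-7: EMEM + 10% FBS; MDA-MB-231: EMEM + 10% NuSerum; NIH3T3: DMEM + 5% NuSerum + 1% antibiotics). Exposed to 1.25–40 μM final (DMSO stock diluted in water) for 72 h at 37 °C, 5% CO2. Day-0 plate used. Fixed with TCA (10% final, 4 °C, 1 h), stained with 0.4% SRB, dye dissolved in 10 mM Tris. IC50 derived. Podophyllotoxin and 0.5% DMSO as controls.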

[2] = system: MDA-MB-231; experiment: Antiproliferative activity against human MDA-MB-231 cells assessed as inhibition of cell proliferation incubated for 72 hrs by SRB assay; assay type: functional, cell-based; conditions: MDA-MB-231, 72 h; procedure, shortened: as §1
[3] = system: Artemia salina; experiment: Cytotoxicity against Artemia salina assessed as induction of shrimp mortality incubated for 24 hrs; assay type: functional; conditions: for LC50: read-out: LD50 (the source's name)
[4] = system: MCF7; experiment: Antiproliferative activity against human MCF7 cells assessed as inhibition of cell proliferation incubated for 72 hrs by SRB assay; assay type: functional, cell-based; conditions: MCF7, 72 h; procedure, shortened: as §1

**Q.** Which results are given for COc1cc([C@@H]2c3cc4c(cc3[C@H](O)[C@H]3COC(=O)[C@H]23)OCO4)cc(OC)c1OC [PODOFILOX]?
**A.** IC50 [1]: 0.084 µM; IC50 [2]: 0.079 µM

**Q.** Which results are given for COc1c(C)c(O)c2c(=O)c(-c3ccc(O)cc3)coc2c1C?
**A.** IC50 [1]: > 40 µM; IC50 [2]: 7 µM; Activity [3]: Dose-dependent effect; LC50 [3]: 20.2 µM; IC50 [4]: > 40 µM

**Q.** For COc1c(C)c(O)c2c(=O)cc(-c3ccc(O)cc3)oc2c1C [SIDEROXYLIN], which IC50 [1] is on record?
**A.** Its IC50 is greater than 40 µM.

**Q.** What about the IC50 [2] of the same compound?
**A.** Its IC50 is 36.9 µM.

**Q.** What about the Activity [3] of the same compound?
**A.** Its Activity is “Dose-dependent effect”.

**Q.** And the LC50 [3]?
**A.** Its LC50 is 80.1 µM.

**Q.** What about the IC50 [4] of the same compound?
**A.** Its IC50 is 14.7 µM.
